Activity calls are given as the source filed them. The rule behind the calls is not given here.
Tests used:
Mus musculus [1] = test: Anti-diabetic nephropathic activity in db/db mouse assessed as reduction in plasma uric acid levels at 1 to 2 mg/kg, ip administered thrice per week for 12 consecutive weeks measured at 11 weeks post dose; type: functional, organism-based
Procedure, shortened: (§1)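 Male db/db mice, 8 weeks old, randomized; ip vehicle (5% Tween-80 in 0.9% saline) or drug three times weekly for 12 weeks, n = 6 per group. After 11 weeks, 24 h urine collected for volume, albumin and creatinine, with UACR calculated; blood then sampled for plasma BUN and uric acid. Mean ± SD, one-way ANOVA with Tukey test.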

[2] = target: Voltage-gated inwardly rectifying potassium channel KCNH2 (Homo sapiens, UniProt Q12809); test: Inhibition of human ERG expressed in CHO cells at -80 mV holding potential by patch clamp assay; type: cell-based
[3] = Drug level in Sprague-Dawley rat kidney at 30 mg/kg, ip measured at 10 mins by LC-MS/MS analysis; type: ADME, organism-based; conditions: read-out: Drug uptake
Procedure, shortened: (§2)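 Rats given a single ip injection, 20 mg/kg (0.04 mmol) of CDDO-Me or 30 mg/kg (0.04 mmol) of the prodrug; heart, kidney and liver collected over time; parent compound and liberated CDDO-Me measured by LC-MS/MS.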

Mus musculus [4] = test: Cardioprotective activity in C57BL/6 db/db mouse assessed as reduction in apoptotic cardiomyocyte levels at 1 to 2 mg/kg, ip administered for 12 weeks by TUNNEL assay; type: functional, organism-based
Procedure, shortened: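 db/db mice, 8 weeks old, with C57BL/6 controls; ip vehicle or drug for 12 weeks, n = 6 per group. Heart sections (5 μm) from paraformaldehyde-fixed, paraffin-embedded tissue analysed by TUNEL; percentage of apoptotic cardiomyocytes from three sections per mouse; mean ± SD from two separate experiments.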

[5] = Drug metabolism in PBS buffer at 100 uM after 8 hrs by HPLC analysis; type: physicochemical; conditions: read-out: Drug metabolism
Procedure, shortened: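 Substrate incubated in PBS, pH 7.4, at 37 °C for 8 h; conversion measured by HPLC.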

Kidney = test: In vivo drug metabolism in Sprague-Dawley rat assessed as CDDO-Me formation in kidney at 30 mg/kg, ip measured at 90 mins by LC-MS/MS analysis; type: ADME, organism-based; conditions: 1.5 h; procedure, shortened: as §2
Mus musculus [6] = test: Toxicity in db/db mouse assessed as change in body weight at 1 to 2 mg/kg, ip administered thrice per week for 12 consecutive weeks measured every other day; type: organism-based; conditions: in vivo
Procedure, shortened: (§3)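 Male db/db mice (8 weeks old, specific pathogen-free, normal chow and filtered water ad libitum) were randomized and dosed i.p. three times weekly for 12 consecutive weeks; vehicle was 5% Tween-80 in 0.9% saline. Body weight and food and water consumption were recorded every other day.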

Mus musculus [7] = test: Anti-diabetic nephropathic activity in db/db mouse assessed as reduction in plasma urea nitrogen levels at 1 to 2 mg/kg, ip administered thrice per week for 12 consecutive weeks measured 11 weeks post dose; type: functional, organism-based; procedure, shortened: as §1
[8] = Drug level in Sprague-Dawley rat kidney at 30 mg/kg, ip measured at 30 mins by LC-MS/MS analysis; type: ADME, organism-based; conditions: read-out: Drug uptake; procedure, shortened: as §2
Mus musculus [9] = test: Antidiabetic nephropathic activity in db/db mouse assessed as reduction in 24 hrs urine volume at 1 to 2 mg/kg, ip administered thrice per week for 12 consecutive weeks measured at 11 weeks post dose; type: functional, organism-based; procedure, shortened: as §1
[10] = Drug level in Sprague-Dawley rat heart at 30 mg/kg, ip measured at 90 mins by LC-MS/MS analysis; type: ADME, organism-based; conditions: read-out: Drug uptake; procedure, shortened: as §2
Mus musculus [11] = test: Antidiabetic nephropathic activity in db/db mouse assessed as reduction in urinary albumin at 1 to 2 mg/kg, ip administered thrice per week for 12 consecutive weeks measured at 24 hrs post 11 week administration; type: functional, organism-based; procedure, shortened: as §1
[12] = target: Kelch-like ECH-associated protein 1 (Homo sapiens) (UniProt Q14145); test: Inhibition of Keap1/Nrf2 (unknown origin) interaction transfected in HEK293 cells assessed as increase in nuclear to cytosolic Nfr2 ratio after 48 hrs by Western blot analysis; type: cell-based
Procedure, shortened: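 HEK293 cells grown in high-glucose DMEM with 10% FBS were treated in triplicate at 200 or 1000 nM for 48 h. Nuclear and cytosolic Nrf2, HO-1 and cytoplasmic NQO1 were measured by western blot with specific antibodies, with TBP and β-actin among the probed proteins. The nuclear/cytosolic Nrf2 ratio was derived from these blots. Three independent experiments, mean ± SD.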

[13] = Drug level in Wistar rat plasma treated with 1-Hydroxyl-2-cyano-3-(4-(methyl-L-glutaminate-N5-yl)-benzyloxy)-12-oxo-oleana-2(3),9(11)-dien-28-oic Acid Methyl Ester assessed as GGT-mediated metabolite formation at 100 uM after 8 hrs by HPLC analysis; type: ADME
Procedure, shortened: (§4)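 Plasma, and kidney and liver homogenates in PBS, from three Wistar rats; substrate added at 100 μM at 37 °C; metabolite measured by HPLC every 60 min for 8 h; mean ± SD of three experiments.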

Mus musculus [14] = test: Renoprotective activity in db/db mouse assessed as reduction of fibrosis in glomeruli at 0.65 mg/kg, ip administered trice per week for 12 consecutive weeks measured at 11 weeks post dose by H/E-staining based microscopic analysis; type: functional, organism-based
Procedure, shortened: (§5)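 Male db/db mice, 8 weeks old, were randomized and dosed i.p. three times weekly for 12 weeks (vehicle: 5% Tween-80 in 0.9% saline; n = 6 per group). Kidneys were fixed in 4% PFA and paraffin-embedded. 5 μm sections were stained with HE, PAS or Masson's trichrome and examined at ×400.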

Mus musculus [15] = test: Anti-diabetic nephropathic activity in db/db mouse assessed as reduction in plasma uric acid levels at 0.65 mg/kg, ip administered trice per week for 12 consecutive weeks measured at 11 weeks post dose; type: functional, organism-based; procedure, shortened: as §1
Mus musculus [16] = test: Anti-diabetic nephropathic activity in db/db mouse assessed as reduction in 24 hr urine volume at 0.65 mg/kg, ip administered trice per week for 12 consecutive weeks measured at 11 weeks post dose; type: functional, organism-based; procedure, shortened: as §1
Mus musculus [17] = test: Renoprotective activity in db/db mouse assessed as reduction in thickening of capillary walls in glomeruli at 0.65 mg/kg, ip administered trice per week for 12 consecutive weeks measured at 11 weeks post dose by H/E-staining based microscopic analysis; type: functional, organism-based; procedure, shortened: as §5
Mus musculus [18] = test: Toxicity in db/db mouse assessed as effect on food consumption at 0.65 mg/kg, ip administered trice per week for 12 consecutive weeks measured every other day; type: organism-based; conditions: in vivo; procedure, shortened: as §3
[19] = Drug level in Wistar rat liver homogenates treated with 1-Hydroxyl-2-cyano-3-(4-(methyl-L-glutaminate-N5-yl)-benzyloxy)-12-oxo-oleana-2(3),9(11)-dien-28-oic Acid Methyl Ester assessed as GGT-mediated metabolite formation at 100 uM after 8 hrs by HPLC analysis; type: ADME, tissue-based; conditions: tissue homogenate; procedure, shortened: as §4
[20] = Drug level in Krebs buffer treated with 1-Hydroxyl-2-cyano-3-(4-(methyl-L-glutaminate-N5-yl)-benzyloxy)-12-oxo-oleana-2(3),9(11)-dien-28-oic Acid Methyl Ester assessed as bovine kidney GGT-mediated metabolite formation at 100 uM at pH 7.4 after 8 hrs in presence of porcine liver esterase by HPLC analysis; type: ADME, Bos taurus; conditions: cattle, isolated protein, pH 7.4, 8 h
Procedure, shortened: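 Substrate at 100 μM in Krebs buffer, pH 7.4, 37 °C, with porcine liver esterase (2 U/mL), GGT (1 U/mL) and Gly-Gly (5 mM) for 8 h, in triplicate; products quantified by HPLC.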

[21] = Drug level in Sprague-Dawley rat liver at 20 mg/kg, ip measured at 90 mins by LC-MS/MS analysis; type: ADME, organism-based; conditions: read-out: Drug uptake; procedure, shortened: as §2
Mus musculus [22] = test: Anti-diabetic nephropathic activity in db/db mouse assessed as reduction in urine albumin to creatinine ratio at 0.65 mg/kg, ip administered trice per week for 12 consecutive weeks measured at 24 hrs post 11 week administration; type: functional, organism-based; procedure, shortened: as §1

Voltage-gated inwardly rectifying potassium channel KCNH2, sequence (Q12809 whole entry): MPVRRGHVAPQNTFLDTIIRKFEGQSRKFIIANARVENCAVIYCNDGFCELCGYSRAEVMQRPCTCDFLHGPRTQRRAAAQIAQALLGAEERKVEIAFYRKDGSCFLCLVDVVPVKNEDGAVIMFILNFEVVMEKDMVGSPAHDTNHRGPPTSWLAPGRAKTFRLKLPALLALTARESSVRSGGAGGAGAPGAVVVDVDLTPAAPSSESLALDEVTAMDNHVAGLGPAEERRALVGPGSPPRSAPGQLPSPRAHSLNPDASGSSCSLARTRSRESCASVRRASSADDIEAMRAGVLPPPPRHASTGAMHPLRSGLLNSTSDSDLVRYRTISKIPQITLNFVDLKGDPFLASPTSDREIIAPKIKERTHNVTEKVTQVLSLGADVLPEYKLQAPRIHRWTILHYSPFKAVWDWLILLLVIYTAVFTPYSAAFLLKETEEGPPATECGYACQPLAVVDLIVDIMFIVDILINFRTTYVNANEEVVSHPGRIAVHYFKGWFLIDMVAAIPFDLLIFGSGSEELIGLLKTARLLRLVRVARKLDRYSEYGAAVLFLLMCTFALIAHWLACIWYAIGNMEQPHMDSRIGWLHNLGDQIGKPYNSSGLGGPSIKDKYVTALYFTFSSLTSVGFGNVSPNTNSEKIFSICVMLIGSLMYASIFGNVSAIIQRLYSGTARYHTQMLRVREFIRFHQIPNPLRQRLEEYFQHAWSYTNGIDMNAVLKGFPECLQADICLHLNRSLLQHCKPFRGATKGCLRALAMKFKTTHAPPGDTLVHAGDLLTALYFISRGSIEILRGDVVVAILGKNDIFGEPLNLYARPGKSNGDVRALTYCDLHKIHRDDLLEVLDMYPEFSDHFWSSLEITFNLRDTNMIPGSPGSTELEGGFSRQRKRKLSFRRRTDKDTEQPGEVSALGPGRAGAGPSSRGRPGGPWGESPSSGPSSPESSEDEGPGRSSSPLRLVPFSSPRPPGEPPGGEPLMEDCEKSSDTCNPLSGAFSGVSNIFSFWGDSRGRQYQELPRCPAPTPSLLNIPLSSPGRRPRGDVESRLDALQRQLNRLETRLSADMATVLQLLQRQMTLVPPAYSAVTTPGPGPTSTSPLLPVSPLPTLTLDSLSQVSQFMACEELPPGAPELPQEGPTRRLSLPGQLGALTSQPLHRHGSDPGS
Kelch-like ECH-associated protein 1 (Homo sapiens), sequence (Q14145 whole entry): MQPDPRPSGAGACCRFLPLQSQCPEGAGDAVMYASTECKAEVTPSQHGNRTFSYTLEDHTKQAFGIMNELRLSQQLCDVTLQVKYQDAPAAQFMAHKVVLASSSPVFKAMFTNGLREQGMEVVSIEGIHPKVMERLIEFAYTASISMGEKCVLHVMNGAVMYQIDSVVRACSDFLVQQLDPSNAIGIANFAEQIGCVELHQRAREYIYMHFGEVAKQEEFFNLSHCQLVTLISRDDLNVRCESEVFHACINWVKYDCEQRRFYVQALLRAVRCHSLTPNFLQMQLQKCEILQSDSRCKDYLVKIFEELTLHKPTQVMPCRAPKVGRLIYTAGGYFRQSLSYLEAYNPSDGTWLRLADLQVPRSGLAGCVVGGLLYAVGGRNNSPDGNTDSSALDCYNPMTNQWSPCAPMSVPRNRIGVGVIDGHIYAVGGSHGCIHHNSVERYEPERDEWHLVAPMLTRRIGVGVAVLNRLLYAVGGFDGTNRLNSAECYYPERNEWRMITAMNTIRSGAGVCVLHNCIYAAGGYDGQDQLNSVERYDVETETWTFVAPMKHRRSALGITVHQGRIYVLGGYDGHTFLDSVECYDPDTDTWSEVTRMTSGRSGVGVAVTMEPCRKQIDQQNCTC

For COC(=O)[C@@H](N)CCC(=O)Nc1ccc(COC2=C(C#N)[C@H](O)[C@]3(C)C4=CC(=O)[C@@H]5[C@@H]6CC(C)(C)CC[C@]6(C(=O)OC)CC[C@@]5(C)[C@]4(C)CC[C@H]3C2(C)C)cc1, the Activity (Mus musculus [1]) was “Active”, the IC50 [2] was over 200 µM and the concentration at 10 min [3] was 1230 ng/g. The Activity (Mus musculus [4]) was “Active”, the degraded at 8 h, 100 µM [5] was 20% and the Drug metabolism (Kidney) was 0.18 µg/g. The Activity (Mus musculus [6]) was “Non-Toxic”, the Activity (Mus musculus [7]) was “Active” and the concentration at 0.5 h [8] was 1000 ng/g. The Activity (Mus musculus [9]) was “Active”, the concentration at 1.5 h [10] was 1310 ng/g and the Activity (Mus musculus [11]) was “Active”. The inhibition [12] was “Dose-dependent effect”.

In the case of COC(=O)[C@]12CCC(C)(C)C[C@H]1[C@H]1C(=O)C=C3[C@@]4(C)C=C(C#N)C(=O)C(C)(C)[C@@H]4CC[C@@]3(C)[C@]1(C)CC2 [BARDOXOLONE METHYL], the Drug metabolism [13] is reported as “Metabolite_Detected”, the Activity (Mus musculus [14]) is reported as “Active” and the Activity (Mus musculus [15]) is reported as “Active”. For the same molecule, the Activity (Mus musculus [16]) was “Active”, the Activity (Mus musculus [17]) was “Active” and the Activity (Mus musculus [18]) was “Non-Toxic”. The Drug metabolism [19] was “Metabolite_Detected”, the Drug metabolism [20] was “Metabolite_Detected” and the concentration at 1.5 h [21] was 1550 ng/g. The Activity (Mus musculus [22]) was “Active”.

Source: ChEMBL document CHEMBL4017544 (J Med Chem, 2017)
